The source made the active and inactive calls. The calls are words filed in the database; no cut-off is given here.
Tests used:
HT-29 = experiment: Cytotoxicity against human HT-29 cells at 30 uM by MTS assay; type: functional, cell-based
MDA-MB-231 = experiment: Cytotoxicity against human MDA-MB-231 cells at 30 uM by MTS assay; type: functional, cell-based
A549 [1] = experiment: Cytotoxicity against human A549 cells at 30 uM by MTS assay relative to control; type: functional
Summary of the method: (§1)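 MTS read-out (CellTiter 96 AQueous One) of proliferation in A549 or HCT-116 cells grown in DMEM with 10% FBS at 37 °C, 5% CO2. Taxol-resistant A549 cells were exposed for 72 h. Compounds were screened at 30 μM versus vehicle, with ≥50% inhibition counted active. Actives were then tested over a concentration range for IC50. Triplicate wells, three independent experiments, mean ± SD.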

MCF7 = experiment: Cytotoxicity against human MCF7 cells at 30 uM by MTS assay; type: functional, cell-based
HCT-116 [2] = experiment: Cytotoxicity against human HCT116 cells at 30 uM by MTS assay relative to control; type: functional; summary of the method: as §1
HeLa = experiment: Cytotoxicity against human HeLa cells at 30 uM by MTS assay; type: functional, cell-based
HCT-116 [3] = experiment: Cytotoxicity against human HCT116 cells by MTS assay; type: functional, cell-based; summary of the method: as §1
A549 [4] = experiment: Cytotoxicity against human A549 cells by MTS assay; type: functional, cell-based; summary of the method: as §1

| SMILES | Activity (HT-29) | Activity (MDA-MB-231) | Activity (A549 [1]) | Activity (MCF7) | Activity (HCT-116 [2]) | Activity (HeLa) | IC50 (HCT-116 [3]) | IC50 (A549 [4]) |
| --- | --- | --- | --- | --- | --- | --- | --- | --- |
| Cc1cc2c(=O)[nH]c(CNC(=S)SCc3ccc([N+](=O)[O-])cc3)nc2s1 | inactive | inactive | inactive | inactive | inactive | inactive | – | – |
| Cc1cc2c(=O)[nH]c(CSC(=S)NCc3cccs3)nc2s1 | inactive | inactive | >=50% | inactive | >=50% | inactive | 27.8 µM | 23 µM |
| Cc1cc2c(=O)[nH]c(CSC(=S)NCc3ccco3)nc2s1 | inactive | inactive | >=50% | inactive | >=50% | inactive | 29.8 µM | > 30 µM |
| COc1cccc(CSC(=S)NCc2nc3sc(C)cc3c(=O)[nH]2)c1 | inactive | inactive | inactive | inactive | inactive | inactive | – | – |
| Cc1cc2c(=O)[nH]c(CSC(=S)NCc3ccc([N+](=O)[O-])cc3)nc2s1 | inactive | inactive | >=50% | inactive | >=50% | inactive | 20.2 µM | 12.3 µM |
| Cc1ccc(CSC(=S)NCc2nc3sc(C)cc3c(=O)[nH]2)cc1 | inactive | inactive | inactive | inactive | inactive | inactive | – | – |
| Cc1cc2c(=O)[nH]c(CNC(=S)SCc3ccc(Cl)cc3)nc2s1 | inactive | inactive | inactive | inactive | inactive | inactive | – | – |
| Cc1cc2c(=O)[nH]c(CSC(=S)NCc3ccc(Br)cc3)nc2s1 | inactive | inactive | >=50% | inactive | >=50% | inactive | 28.7 µM | 21.9 µM |
| Cc1cc2c(=O)[nH]c(CSC(=S)NCc3ccccc3F)nc2s1 | inactive | inactive | >=50% | inactive | >=50% | inactive | 29.7 µM | > 30 µM |
| Cc1cc2c(=O)[nH]c(CNC(=S)SCc3ccc(Br)cc3)nc2s1 | inactive | inactive | inactive | inactive | inactive | inactive | – | – |
| COc1ccc(CNC(=S)SCc2nc3sc(C)cc3c(=O)[nH]2)cc1 | inactive | inactive | >=50% | inactive | >=50% | inactive | 24.5 µM | 29.1 µM |
| Cc1cc2c(=O)[nH]c(CNC(=S)SCc3ccccc3)nc2s1 | inactive | inactive | inactive | inactive | inactive | inactive | – | – |
| COc1cc(CNC(=S)SCc2nc3sc(C)cc3c(=O)[nH]2)cc(OC)c1OC | inactive | inactive | >=50% | inactive | >=50% | inactive | 14.9 µM | 7.89 µM |
| CCOC(=O)c1ccc(CSC(=S)NCc2nc3sc(C)cc3c(=O)[nH]2)cc1 | inactive | inactive | inactive | inactive | inactive | inactive | – | – |
| Cc1cc2c(=O)[nH]c(CSC(=S)NCc3ccc(Cl)cc3Cl)nc2s1 | inactive | inactive | >=50% | inactive | >=50% | inactive | > 30 µM | 29.5 µM |
| Cc1cc2c(=O)[nH]c(CSC(=S)NCc3ccncc3)nc2s1 | inactive | inactive | >=50% | inactive | >=50% | inactive | 14.1 µM | 7.43 µM |
| Cc1cc2c(=O)[nH]c(CSC(=S)NCc3ccc(F)cc3)nc2s1 | inactive | inactive | >=50% | inactive | >=50% | inactive | 28.7 µM | 18.9 µM |
| Cc1cc2c(=O)[nH]c(CSC(=S)NCc3cccnc3)nc2s1 | inactive | inactive | >=50% | inactive | >=50% | inactive | 9.3 µM | 5.79 µM |
| Cc1cc2c(=O)[nH]c(CNC(=S)SCc3ccc(F)cc3)nc2s1 | inactive | inactive | inactive | inactive | inactive | inactive | – | – |
| COc1ccccc1CSC(=S)NCc1nc2sc(C)cc2c(=O)[nH]1 | inactive | inactive | inactive | inactive | inactive | inactive | – | – |
| Cc1cc2c(=O)[nH]c(CNC(=S)SCc3ccc(F)cc3F)nc2s1 | inactive | inactive | inactive | inactive | inactive | inactive | – | – |
| Cc1cc2c(=O)[nH]c(CSC(=S)NCc3ccccc3)nc2s1 | inactive | inactive | >=50% | inactive | >=50% | inactive | > 30 µM | 29.5 µM |
| COc1ccccc1CNC(=S)SCc1nc2sc(C)cc2c(=O)[nH]1 | inactive | inactive | >=50% | inactive | >=50% | inactive | 18.1 µM | 7.01 µM |
| Cc1cc2c(=O)[nH]c(CNC(=S)SCc3ccc(C#N)cc3)nc2s1 | inactive | inactive | inactive | inactive | inactive | inactive | – | – |
| COc1ccc(CSC(=S)NCc2nc3sc(C)cc3c(=O)[nH]2)cc1 | inactive | inactive | inactive | inactive | inactive | inactive | – | – |

Source: ChEMBL document CHEMBL4152279, “Synthesis, cytotoxic evaluation and target identification of thieno[2,3-d]pyrimidine derivatives with a dithiocarbamate side chain at C2 position” (Eur J Med Chem, 2018)
